Reference: paper PMC4772774 (Journal of medicinal chemistry, 2015)
Read-outs that look alike come from different tables or passages of the source.

Experiments:
κ-opioid receptor (KOR) [1] = molecular target: T1, κ-opioid receptor (KOR) (Homo sapiens, UniProt P41145); assay: Agonist stimulation of [35S]GTPγS binding, CHO-KOR membranes; assay type: biochemical; conditions: for EC50 KOR: [35S]GTPγS binding, mean (S.E.M.), n=3 (footnote d: n=2), dns: does not stimulate
δ-opioid receptor (DOR) [2] = molecular target: T2, δ-opioid receptor (DOR) (Rattus norvegicus, UniProt P33533); assay: Agonist stimulation of [35S]GTPγS binding, C6-DOR membranes; assay type: biochemical; conditions: dns: does not stimulate; for EC50 DOR: [35S]GTPγS binding, mean (S.E.M.), n=3; for % stimulation DOR: percent maximal stimulation relative to DPDPE at 10 µM
Procedure, shortened: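 C6 rat glioma cells stably expressing rat DOR; membranes (10–20 µg protein) incubated 1 h at 25°C in 50 mM Tris-HCl, 100 mM NaCl, 5 mM MgCl2, pH 7.4, with 0.1 nM [35S]GTPγS, 30 µM GDP and varying test compound.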

DOR = DOR (Rattus norvegicus, UniProt P33533); assay: Antagonism of the DOR agonist DPDPE; assay type: biochemical
C57BL/6 mice = assay: Mouse warm water tail withdrawal; assay type: in vivo; conditions: 10 mg/kg ip
Plasma stability testing = assay type: in vitro ADME; conditions: in plasma after 30 min
κ-opioid receptor (KOR) [3] = molecular target: T1, κ-opioid receptor (KOR); conditions: [35S]GTPγS binding; dns: does not stimulate; previously published, ref [1]; cited from earlier work
δ-opioid receptor (DOR) [4] = molecular target: T2, δ-opioid receptor (DOR); conditions: [35S]GTPγS binding; dns: does not stimulate; previously published, ref [1]; cited from earlier work
µ-opioid receptor (MOR) [5] = molecular target: T3, µ-opioid receptor (MOR) (Rattus norvegicus, UniProt P33535); conditions: relative to DAMGO at 10 µM; previously published, ref [1]; cited from earlier work
µ-opioid receptor (MOR) [6] = molecular target: T3, µ-opioid receptor (MOR); assay: Agonist stimulation of [35S]GTPγS binding, C6-MOR membranes; assay type: biochemical; conditions: dns: does not stimulate
Procedure, shortened: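 C6 rat glioma cells stably expressing rat MOR were grown in DMEM/10% FBS. Membranes (10–20 µg protein) were incubated 1 h at 25 °C in 50 mM Tris-HCl, 100 mM NaCl, 5 mM MgCl2, pH 7.4, with 0.1 nM [35S]GTPγS, 30 µM GDP and varying compound concentrations. Samples were GF/C-filtered and scintillation-counted. Stimulation was expressed relative to 10 µM DAMGO.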

µ-opioid receptor (MOR) [7] = molecular target: T3, µ-opioid receptor (MOR); assay: [3H]diprenorphine competitive displacement binding, C6-MOR membranes

T3 sequence (P33535 whole entry): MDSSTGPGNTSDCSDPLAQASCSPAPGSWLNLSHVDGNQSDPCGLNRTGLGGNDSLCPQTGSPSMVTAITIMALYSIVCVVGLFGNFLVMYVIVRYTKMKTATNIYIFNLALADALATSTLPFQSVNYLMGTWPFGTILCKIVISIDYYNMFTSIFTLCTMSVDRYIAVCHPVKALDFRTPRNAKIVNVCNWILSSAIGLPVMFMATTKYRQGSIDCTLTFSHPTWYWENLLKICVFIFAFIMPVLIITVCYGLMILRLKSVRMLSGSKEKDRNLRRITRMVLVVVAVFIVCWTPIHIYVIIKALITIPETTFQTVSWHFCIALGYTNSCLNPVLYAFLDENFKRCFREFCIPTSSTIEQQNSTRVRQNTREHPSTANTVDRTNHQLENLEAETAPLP
T2 sequence (P33533 whole entry): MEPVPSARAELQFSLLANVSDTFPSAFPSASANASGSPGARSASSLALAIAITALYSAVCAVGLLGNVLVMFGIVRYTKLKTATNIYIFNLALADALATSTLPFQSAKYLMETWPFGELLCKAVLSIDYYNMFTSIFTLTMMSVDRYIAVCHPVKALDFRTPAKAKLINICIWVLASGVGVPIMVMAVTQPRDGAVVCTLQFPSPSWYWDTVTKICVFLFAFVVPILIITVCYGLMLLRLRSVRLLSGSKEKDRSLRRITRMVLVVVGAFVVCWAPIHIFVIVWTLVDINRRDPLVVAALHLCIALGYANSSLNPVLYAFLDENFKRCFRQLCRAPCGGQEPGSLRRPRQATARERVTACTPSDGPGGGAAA
T1 sequence (P41145 whole entry): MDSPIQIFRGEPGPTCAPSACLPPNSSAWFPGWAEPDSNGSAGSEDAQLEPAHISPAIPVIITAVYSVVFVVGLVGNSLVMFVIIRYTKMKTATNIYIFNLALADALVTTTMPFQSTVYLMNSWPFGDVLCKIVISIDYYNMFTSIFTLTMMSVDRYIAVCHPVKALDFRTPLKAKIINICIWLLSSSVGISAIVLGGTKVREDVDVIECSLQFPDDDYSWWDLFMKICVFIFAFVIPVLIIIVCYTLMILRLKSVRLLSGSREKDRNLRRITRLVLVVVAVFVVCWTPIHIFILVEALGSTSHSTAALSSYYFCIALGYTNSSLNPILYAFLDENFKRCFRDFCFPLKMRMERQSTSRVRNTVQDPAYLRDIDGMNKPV
Chain of DOR (P33533 whole entry): as the sequence (P33533 whole entry) above

## CC(=O)N1CC[C@@H](NC(=O)[C@@H](N)Cc2c(C)cc(O)cc2C)c2cc(CC3CCc4ccccc43)ccc21 (mixture of isomers) [14g, (S)-N-((R)-1-Acetyl-6-(((R/S)-2,3-dihydro-1H–inden-1-yl)methyl)-1,2,3,4-tetrahydroquinolin-4-yl)-2-amino-3-(4-hydroxy-2,6-dimethylphenyl)propanamide]
κ-opioid receptor (KOR) [1]
  EC50: > 1000 nM
δ-opioid receptor (DOR) [2]
  EC50 DOR: dns
  % stimulation DOR: dns

## Cc1cc(O)cc(C)c1C[C@H](N)C(=O)N[C@@H]1CCNc2ccc(CC3CCc4ccccc43)cc21 (mixture of isomers) [14h, (S)-2-Amino-N-((R)-6-(((R/S)-2,3-dihydro-1H–inden-1-yl)methyl)-1,2,3,4-tetrahydroquinolin-4-yl)-3-(4-hydroxy-2,6-dimethylphenyl)propanamide]
δ-opioid receptor (DOR) [2]
  EC50 DOR: dns
  % stimulation DOR: dns

## CC(=O)N1CC[C@@H](NC(=O)[C@@H](N)Cc2c(C)cc(O)cc2C)c2cc(Cc3ccc4ccccc4c3)ccc21 [14a, (S)-N-((R)-1-Acetyl-6-(naphthalen-2-ylmethyl)-1,2,3,4-tetrahydroquinolin-4-yl)-2-amino-3-(4-hydroxy-2,6-dimethylphenyl)propanamide]
DOR
  Kb: 1.98 nM
κ-opioid receptor (KOR) [1]
  EC50 KOR: dns ^d
δ-opioid receptor (DOR) [2]
  EC50 DOR: dns
  % stimulation DOR: dns
C57BL/6 mice; mouse WWTW time course
  duration of maximal antinociception: approximately 200 min
C57BL/6 mice; mouse WWTW, relative to original lead 14i
  duration of action compared to 14i: greater than 3 times
Plasma stability testing
  plasma stability: fully stable

## Cc1cc(O)cc(C)c1C[C@H](N)C(=O)N[C@@H]1CCNc2ccc(CC3CCCCC3)cc21 [14b, (S)-2-Amino-N-((R)-6-(cyclohexylmethyl)-1,2,3,4-tetrahydroquinolin-4-yl)-3-(4-hydroxy-2,6-dimethylphenyl)propanamide]
δ-opioid receptor (DOR) [2]
  EC50 DOR: dns
  % stimulation DOR: dns

## CC(=O)N1CC[C@@H](NC(=O)[C@@H](N)Cc2c(C)cc(O)cc2C)c2cc(CC3CCCCC3)ccc21 [14c, (S)-N-((R)-1-Acetyl-6-(cyclohexylmethyl)-1,2,3,4-tetrahydroquinolin-4-yl)-2-amino-3-(4-hydroxy-2,6-dimethylphenyl)propanamide]
δ-opioid receptor (DOR) [2]
  % stimulation DOR: 26 (5) %

## CC(=O)N1CC[C@@H](NC(=O)[C@@H](N)Cc2c(C)cc(O)cc2C)c2cc(Cc3cccc4ccccc34)ccc21 [14d, (S)-N-((R)-1-Acetyl-6-(naphthalen-1-ylmethyl)-1,2,3,4-tetrahydroquinolin-4-yl)-2-amino-3-(4-hydroxy-2,6-dimethylphenyl)propanamide]
DOR
  Kb: 27.5 nM
κ-opioid receptor (KOR) [1]
  EC50 KOR: dns ^d
δ-opioid receptor (DOR) [2]
  EC50 DOR: dns
  % stimulation DOR: dns
Plasma stability testing
  plasma stability: fully stable

## CC(=O)N1CC[C@@H](NC(=O)[C@@H](N)Cc2c(C)cc(O)cc2C)c2cc(Cc3ccccc3)ccc21 [14e, (S)-N-((R)-1-Acetyl-6-benzyl-1,2,3,4-tetrahydroquinolin-4-yl)-2-amino-3-(4-hydroxy-2,6-dimethylphenyl)propanamide]
δ-opioid receptor (DOR) [2]
  % stimulation DOR: 26 (3) %

## CC(=O)N1CC[C@@H](NC(=O)[C@@H](N)Cc2c(C)cc(O)cc2C)c2cc(CC3Cc4ccccc4C3)ccc21 [14f, (S)-N-((R)-1-Acetyl-6-((2,3-dihydro-1H–inden-2-yl)methyl)-1,2,3,4-tetrahydroquinolin-4-yl)-2-amino-3-(4-hydroxy-2,6-dimethylphenyl)propanamide]
δ-opioid receptor (DOR) [2]
  EC50 DOR: dns
  % stimulation DOR: dns

## Cc1cc(O)cc(C)c1C[C@H](N)C(=O)N[C@@H]1CCNc2ccc(Cc3ccc4ccccc4c3)cc21 [14j, (S)-2-Amino-3-(4-hydroxy-2,6-dimethylphenyl)-N-((R)-6-(naphthalen-2-ylmethyl)-1,2,3,4-tetrahydroquinolin-4-yl)propanamide]
κ-opioid receptor (KOR) [3]
  EC50 KOR: dns
δ-opioid receptor (DOR) [4]
  EC50 DOR: dns
µ-opioid receptor (MOR) [5]
  % stimulation MOR: 96 (3) %

## Cc1cc(O)cc(C)c1C[C@H](N)C(=O)N[C@@H]1CCNc2ccc(Cc3cccc4ccccc34)cc21 [14k, (S)-2-Amino-3-(4-hydroxy-2,6-dimethylphenyl)-N-((R)-6-(naphthalen-1-ylmethyl)-1,2,3,4-tetrahydroquinolin-4-yl)propanamide]
κ-opioid receptor (KOR) [3]
  EC50 KOR: dns
µ-opioid receptor (MOR) [5]
  % stimulation MOR: 93 (5) %

## Cc1cc(O)cc(C)c1C[C@H](N)C(=O)N[C@@H]1CCNc2ccc(CC3Cc4ccccc4C3)cc21 [14l, (S)-2-Amino-N-((R)-6-((2,3-dihydro-1H–inden-2-yl)methyl)-1,2,3,4-tetrahydroquinolin-4-yl)-3-(4-hydroxy-2,6-dimethylphenyl)propanamide]
µ-opioid receptor (MOR) [5]
  % stimulation MOR: 86 (1) %

## Cc1cc(O)cc(C)c1C[C@H](N)C(=O)N[C@@H]1CCCc2ccc(Cc3ccccc3)cc21 [14m, (S)-2-Amino-N-((R)-7-benzyl-1,2,3,4-tetrahydronaphthalen-1-yl)-3-(4-hydroxy-2,6-dimethylphenyl) propanamide]
κ-opioid receptor (KOR) [1]
  EC50 KOR: dns
δ-opioid receptor (DOR) [2]
  EC50 DOR: dns
  % stimulation DOR: dns

## Cc1cc(O)cc(C)c1C[C@H](N)C(=O)N[C@@H]1CCCc2ccc(CC3CCCCC3)cc21 [14n, (S)-2-Amino-N-((R)-7-(cyclohexylmethyl)-1,2,3,4-tetrahydronaphthalen-1-yl)-3-(4-hydroxy-2,6-dimethylphenyl)propanamide]
µ-opioid receptor (MOR) [6]; [35S]GTPγS binding, mean (S.E.M.), n=3
  EC50 MOR: dns
µ-opioid receptor (MOR) [6]; percent maximal stimulation relative to DAMGO at 10 µM
  % stimulation MOR: dns
µ-opioid receptor (MOR) [7]
  Ki: 0.12 nM
δ-opioid receptor (DOR) [2]
  EC50 DOR: dns
  % stimulation DOR: dns

## Cc1cc(O)cc(C)c1C[C@H](N)C(=O)N[C@@H]1CCCc2ccc(Cc3ccc4ccccc4c3)cc21 [14o, (S)-2-Amino-3-(4-hydroxy-2,6-dimethylphenyl)-N-((R)-7-(naphthalen-2-ylmethyl)-1,2,3,4-tetrahydronaphthalen-1-yl)propanamide]
κ-opioid receptor (KOR) [1]
  EC50 KOR: dns
δ-opioid receptor (DOR) [2]
  EC50 DOR: dns
  % stimulation DOR: dns

## Cc1cc(O)cc(C)c1C[C@H](N)C(=O)N[C@@H]1CCCc2ccc(Cc3cccc4ccccc34)cc21 [14p, (S)-2-Amino-3-(4-hydroxy-2,6-dimethylphenyl)-N-((R)-7-(naphthalen-1-ylmethyl)-1,2,3,4-tetrahydronaphthalen-1-yl)propanamide]
κ-opioid receptor (KOR) [1]
  EC50 KOR: dns ^d
δ-opioid receptor (DOR) [2]
  EC50 DOR: dns
  % stimulation DOR: dns
